Reference: PMC6374747 (Biochemistry, 2018)
Ends that are not written are not given here.

What was measured:
[1] = ThT fluorescence aggregation assay; format: physicochemical; conditions: for Concentration at which amyloid-like aggregation was observed (ThT): pH 5.0, 20 mM NaOAc, 1–200 μM tested
Procedure, shortened: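 Peptide (199 μL; 200–1 μM at pH 5.0 in 20 mM NaOAc, or 200 μM in buffers of pH 3.0–7.0) was mixed with 1 μL ThT. Fluorescence was read at 37 °C (ex 444 nm, em 485 nm, 10 nm bandwidth) every 10 min for at least 15 h with gentle agitation. Signal was normalised to buffer plus ThT. Runs were done at least three times, each in triplicate; end point at 15 h.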

Human EBV-infected BLCs = assay: Immunofluorescence microscopy of bioorthogonal peptides; format: cell-based; conditions: for Intracellular aggregation in EBV-infected BLCs (within LC3 positive vesicles): 6.2 and 25 μM (also 3.1, 12.5 μM), 48 h, serum-free, CuAAC Alexa647-azide; for Aggregates in the absence of cells (CuAAC with Alexa647-azide): serum-free medium, no cells
Procedure, shortened: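 Human BSM EBV-lymphoblastoid cells (1.5 × 10^6/well) were incubated with peptide (6.25 or 25 μM; medium as control) in serum-free R0 medium at 37 °C. Cytospins (5 × 10^4 cells, 28g, 3 min) were air-dried, stored at −80 °C, and PFA-fixed. Staining: anti-LC3 1:20 overnight at 4 °C, then anti-mouse FITC 1:400. Peptide was detected by CuAAC (0.064 mM CuSO4, 0.038 mM ascorbate, 0.25 mM THPTA, AF647-azide 1:160, 100 mM Tris pH 8.0, 1 h, RT, dark). DAPI mounting; fluorescence microscopy.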

[2] = system: marmoset EBV-BLCs and co-culture with lymphocytes; assay: FACS-based immunotoxicity assay; format: cell-based, Callithrix jacchus; conditions: CellTrace-stained EBV-BLCs, 24 h, 30, 10, 3, 1 μg/mL tested
Procedure, shortened: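 EBV-BLCs were prestained with CellTrace for 20 min at RT and plated at 1 × 10^3 cells/well. Peptide (30, 10, 3, 1 μg/mL; medium as negative control) was added for 1 h at 37 °C, 5% CO2, in medium with 10% FCS. Freshly thawed axillary lymph node mononuclear cells from an EAE marmoset were then added at 1 × 10^5 cells/well for 24 h. Cells were stained with a live/dead marker and AnnexinV-APC, then fixed in 1% PFA/AnnexinV binding buffer. CellTrace+ and CellTrace– gates were each gated for AnnexinV and live/dead. Non-co-cultured lymphocytes served as control.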

[3] = Seeded nucleation ThT aggregation assay; format: physicochemical; conditions: 40 μM peptide, 200 μL, pH 5.0; seeds of 5 or 7, 3–300 ng
Procedure, shortened: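 Seeds were prepared by centrifuging aggregated peptide (20000g, 30 min) and homogenising the pellet in 20 mM NaOAc to an estimated 0.1 mg/mL. ThT fluorescence was followed at 37 °C (ex 444 nm, em 485 nm) in kinetic mode.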

## MOG31-55(NArg3) (NATGMEVGWYRPPFSRVVHLYRNGK; UniProt Q16653 60-84, looked up, fragment) [Peptide 9]
[1]; pH 5.0, 37 °C, 1–200 μM
  Aggregation of elongated MOG31–55 peptides (ThT): Neither 9 nor 10 aggregated

## MOG31-55(Pg_Cit41&46) [Peptide 11]
Human EBV-infected BLCs
  Intracellular aggregation in EBV-infected BLCs (within LC3 positive vesicles): small spheres
  Aggregates in the absence of cells (CuAAC with Alexa647-azide): large aggregates
[2]
  Concentration giving increased level of apoptosis (Annexin V): > 1 µg/mL

## MOG31-55(Pg_Cit46&Cit52) [Peptide 12]
Human EBV-infected BLCs
  Intracellular aggregation in EBV-infected BLCs (within LC3 positive vesicles): large agglomerates
  Aggregates in the absence of cells (CuAAC with Alexa647-azide): large aggregates
[2]
  Concentration giving increased level of apoptosis (Annexin V): > 1 µg/mL

## MOG35-55(Arg3) (MEVGWYRPPFSRVVHLYRNGK-NH2; not fully specified; UniProt Q16653 64-84, looked up, fragment) [Peptide 1]
[3]
  Aggregation kinetics on seeding (ThT): no aggregation was observed
[1]; pH 3.0–7.0 at 200 μM, 1–200 μM at pH 5.0, 37 °C
  Aggregation at any pH or any concentration tested (ThT): did not show any aggregation

## MOG35-55(Cit3) [Peptide 8]
[1]; 200 μM, 37 °C
  Aggregation at pH 6 compared to pH 5 (ThT): ~3 fold
  Aggregation at pH 7 compared to pH 5 (ThT): ~4 fold
[1]; 37 °C
  Concentration at which amyloid-like aggregation was observed (ThT): > 4 µM
[1]; pH 5.0, 37 °C
  Aggregation at a final concentration of 1 μM (ThT): but not at a final concentration of 1 μM

## MOG35-55(Cit41&Cit52) [Peptide 6]
[1]; 37 °C
  Concentration at which amyloid-like aggregation was observed (ThT): aggregation at all concentrations tested

## MOG35-55(Cit41) [Peptide 2]
[1]; 37 °C
  Concentration at which amyloid-like aggregation was observed (ThT): > 4 µM

## MOG35-55(Cit46) [Peptide 3]
[1]; 37 °C
  Concentration at which amyloid-like aggregation was observed (ThT): > 4 µM
[1]; pH 5.0, 37 °C
  Aggregation at a final concentration of 1 μM (ThT): but not at a final concentration of 1 μM
